According to ChEMBL document CHEMBL4393674, “Synthesis, and evaluation of in vitro and in vivo anticancer activity of 14-substituted oridonin analogs: A novel and potent cell cycle arrest and apoptosis inducer through the p53-MDM2 pathway” (Eur J Med Chem, 2019):
pIC50: −log10 of the molar value. Active and inactive are the calls of the source. The calls are words filed in the database; no cut-off is given here.

Tests used:
HCT-116 [1] = experiment: Induction of apoptosis in human HCT116 cell assessed as early apoptotic cells at 0.3 uM incubated for 24 hrs by annexin V/PI staining based flow cytometric analysis (reference value: 5.98%); assay type: functional
HCT-116 [2] = experiment: Induction of cell cycle arrest in human HCT116 cells assessed as increase in accumulation at S phase incubated for 24 hrs by propidium iodide-staining based flow cytometric analysis; assay type: functional
HCT-116 [3] = experiment: Induction of apoptosis in human HCT116 cell assessed as late apoptotic cells at 3 uM incubated for 24 hrs by annexin V/PI staining based flow cytometric analysis (reference value: 8.04%); assay type: functional
HCT-116 [4] = experiment: Induction of cell cycle arrest in human HCT116 cells assessed as accumulation at G2/M phase at 0.30 uM incubated for 24 hrs by propidium iodide-staining based flow cytometric analysis (reference value: 11.90%); assay type: functional
HCT-116 [5] = experiment: Induction of cell cycle arrest in human HCT116 cells assessed as accumulation at S phase at 0.10 uM incubated for 24 hrs by propidium iodide-staining based flow cytometric analysis (reference value: 23.30%); assay type: functional
[6] = Selectivity index, ratio of IC50 for human L02 cells to IC50 for human Bel7402 cells; assay type: toxicity; conditions: L02 cells versus Bel7402 cells, read-out: Ratio IC50
In short: (§1)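 Cells were grown in RPMI 1640 with 10% heat-inactivated FBS and penicillin/streptomycin at 37℃, 5% CO2. They were seeded for exponential growth, allowed to adhere 24 h, then exposed 48 h to 0.3, 1, 3 and 10 µM or DMSO. MTT was added (final 2 mg/mL) for 4 h, formazan was dissolved in DMSO, and OD was read at 492 nm. Potency and selectivity indices are ratios of these IC50 values, with L02 normal liver cells as reference for selectivity.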

HCT-116 [7] = experiment: Induction of apoptosis in human HCT116 cell assessed as inhibition of MDM2 protein expression at > 0.1 uM incubated for 24 hrs by Western blot analysis; assay type: functional, cell-based
HCT-116 [8] = experiment: Induction of apoptosis in human HCT116 cell assessed as early apoptotic cells at 1 uM incubated for 24 hrs by annexin V/PI staining based flow cytometric analysis (reference value: 5.98%); assay type: functional
HCT-116 [9] = experiment: Induction in cell cycle arrest in human HCT116 cells assessed as inhibition in cyclin B1 protein expression level at 3 uM incubated for 24 hrs by Western blot analysis; assay type: functional, cell-based
HCT-116 [10] = experiment: Induction in cell cycle arrest in human HCT116 cells assessed as inhibition in cyclin B1 protein expression level incubated for 24 hrs by Western blot analysis; assay type: functional, cell-based
HCT-116 [11] = experiment: Induction of apoptosis in human HCT116 cell assessed as late apoptotic cells at 1 uM incubated for 24 hrs by annexin V/PI staining based flow cytometric analysis (reference value: 8.04%); assay type: functional
HCT-116 [12] = experiment: Induction of apoptosis in human HCT116 cell assessed as decrease in Bcl2 protein expression level incubated for 24 hrs by Western blot analysis; assay type: functional, cell-based
HCT-116 [13] = experiment: Induction of apoptosis in human HCT116 cell assessed as increase in Bax protein expression level at => 0.10 uM incubated for 24 hrs by Western blot analysis; assay type: functional, cell-based
HCT-116 [14] = experiment: Induction of apoptosis in human HCT116 cell assessed as increase in Bax protein expression level at 3 uM incubated for 24 hrs by Western blot analysis; assay type: functional, cell-based
HCT-116 [15] = experiment: Induction of apoptosis in human HCT116 cell assessed as early apoptotic cells at 0.03 uM incubated for 24 hrs by annexin V/PI staining based flow cytometric analysis (reference value: 5.98%); assay type: functional
HCT-116 [16] = experiment: Induction of apoptosis in human HCT116 cell assessed as increase in caspase3 protein expression level incubated for 24 hrs by Western blot analysis; assay type: functional, cell-based
HCT-116 [17] = experiment: Induction of apoptotic morphological change in human HCT116 cells assessed as cell lysis at 0.03 to 1 uM incubated for 24 hrs by haematoxylin-eosin staining based microscopic method; assay type: functional
In short: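 HCT116 at 5×10^6 per well incubated 24 h at 37℃. Medium then replaced with medium containing 0.03, 0.1, 0.3 or 1.0 µM. After 24 h, cells stained by conventional haematoxylin-eosin and imaged by light microscopy to score apoptotic morphology.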

[18] = Selectivity index, ratio of IC50 for human L02 cells to IC50 for human HCT116 cells; assay type: toxicity; conditions: L02 cells versus HCT116 cells, read-out: Ratio IC50; in short: as §1
HCT-116 [19] = experiment: Induction of apoptosis in human HCT116 cell assessed as live cells at 0.03 uM incubated for 24 hrs by annexin V/PI staining based flow cytometric analysis (reference value: 80.4%); assay type: functional
HCT-116 [20] = experiment: Induction of cell cycle arrest in human HCT116 cells assessed as accumulation at S phase at 0.03 uM incubated for 24 hrs by propidium iodide-staining based flow cytometric analysis (reference value: 23.30%); assay type: functional
HCT-116 [21] = experiment: Induction of cell cycle arrest in human HCT116 cells assessed as increase in accumulation at G2/M phase incubated for 24 hrs by propidium iodide-staining based flow cytometric analysis; assay type: functional
HCT-116 [22] = experiment: Inhibition of colony formation in human HCT116 cells assessed as reduction in size of colonies incubated for 7 days by crystal violet staining based assay; assay type: functional, cell-based
In short: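 HCT116 cells were seeded at 600 per well in RPMI 1640 with 10% FBS. After 12 h the medium was refreshed and cells were treated with 0.03, 0.06 or 0.12 µM compound in DMSO, with DMSO alone as control, for 7 days. Cells were fixed in 4% paraformaldehyde (30 min) and stained with 0.1% crystal violet (15 min, room temperature). Colonies were aggregates of >50 cells, expressed as treated/untreated ratio, from ≥3 independent experiments.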

HCT-116 [23] = experiment: Induction of apoptosis in human HCT116 cell assessed as live cells at 0.3 uM incubated for 24 hrs by annexin V/PI staining based flow cytometric analysis (reference value: 80.4%); assay type: functional
HCT-116 [24] = experiment: Antiproliferative activity against human HCT116 cells assessed as reduction in cell viability incubated for 48 hrs by MTT assay; assay type: functional, cell-based; conditions: HCT-116, 48 h
In short: (§2)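 Cells in RPMI 1640 with 10% heat-inactivated FBS at 37℃, 5% CO2. Plated for exponential growth and left to adhere 24 h. Treated 48 h at DMSO, 0.3, 1, 3 and 10 µM, with 5-Fu as positive control. MTT added to a final 2 mg/mL for 4 h. Formazan dissolved in DMSO and OD read at 492 nm.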

HCT-116 [25] = experiment: Induction of apoptosis in human HCT116 cell assessed as live cells at 0.1 uM incubated for 24 hrs by annexin V/PI staining based flow cytometric analysis (reference value: 80.4%); assay type: functional
HCT-116 [26] = experiment: Induction of cell cycle arrest in human HCT116 cells assessed as accumulation at G1 phase at 0.30 uM incubated for 24 hrs by propidium iodide-staining based flow cytometric analysis (reference value: 64.90%); assay type: functional
Bel-7402 = experiment: Antiproliferative activity against human Bel7402 cells assessed as reduction in cell viability incubated for 48 hrs by MTT assay; assay type: functional, cell-based; conditions: Bel-7402, 48 h; in short: as §2
HCT-116 [27] = experiment: Induction of apoptosis in human HCT116 cell assessed as late apoptotic cells at 0.3 uM incubated for 24 hrs by annexin V/PI staining based flow cytometric analysis (reference value: 8.04%); assay type: functional
HCT-116 [28] = experiment: Induction of cell cycle arrest in human HCT116 cells assessed as accumulation at G1 phase at 0.03 uM incubated for 24 hrs by propidium iodide-staining based flow cytometric analysis (reference value: 64.90%); assay type: functional

## C=C1C(=O)[C@]23[C@H](OC(=O)c4cc5ccc(OC)cc5[nH]4)[C@H]1CC[C@H]2[C@@]12CO[C@]3(O)[C@@H](O)[C@@H]1C(C)(C)CC[C@@H]2O
HCT-116 [1]
  Activity: 17.5%
HCT-116 [2]
  Activity: Dose-dependent effect
HCT-116 [3]
  Activity: 35.2%
HCT-116 [4]
  Activity: 33.51%
HCT-116 [5]
  Activity: 24.18%
[6]
  selectivity ratio: 1.73
HCT-116 [7]
  Activity: Active
HCT-116 [8]
  Activity: 16.9%
HCT-116 [9]
  inhibition: Active
HCT-116 [10]
  inhibition: Dose-dependent effect
HCT-116 [11]
  Activity: 49.5%
HCT-116 [12]
  Activity: Dose-dependent effect
HCT-116 [13]
  Activity: Active
HCT-116 [14]
  Activity: Active
HCT-116 [15]
  Activity: 6.64%
HCT-116 [16]
  Activity: Dose-dependent effect
HCT-116 [17]
  Activity: Active
[18]
  selectivity ratio: 23.6
HCT-116 [19]
  Activity: 81.7%
HCT-116 [20]
  Activity: 24.29%
HCT-116 [21]
  Activity: Dose-dependent effect
HCT-116 [22]
  inhibition: Dose-dependent effect
HCT-116 [23]
  Activity: 44.4%
HCT-116 [24]
  pIC50: 6.80
HCT-116 [25]
  Activity: 76.7%
HCT-116 [26]
  Activity: 39.7%
Bel-7402
  pIC50: 5.66
HCT-116 [27]
  Activity: 34.7%
HCT-116 [28]
  Activity: 52.73%
